Test results from ChEMBL document CHEMBL4699485, “Discovery and Development of SPR519 as a Potent, Selective, and Orally Bioavailable Inhibitor of PI3Kα and mTOR Kinases for the Treatment of Solid Tumors” (J Med Chem, 2020).
Calls of active or inactive are those of the source. The calls are words filed in the database; no cut-off is given here.

Legend:
[1] = molecular target: PI3-kinase p110-alpha/p85-alpha (Homo sapiens, UniProt P42336); assay: Inhibition of recombinant human full-length N-terminal His-tagged p110 alpha/p85 alpha expressed in baculovirus expression system using PIP2 as substrate preincubated for 15 mins followed by substrate addition and measured after 60 mins by ADP HiLyte 647 tracer bound ADP2 antibody-Tb conjugate based HTRF assay
Method in brief: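 PI3Kα at 150 ng/mL (diluted stock) in 50 mM HEPES pH 7.4, 3 mM MgCl2, 2 mM DTT, 0.05% CHAPS, 50 mM NaCl, 1 mM EGTA. Compound tested over 10–0.001 µM. Final reaction held 50 µM PIP2 and 1 µM ATP. Detection mix added for 1 h, then 665/615 nm ratio read. % inhibition versus concentration fitted by four-parameter nonlinear regression to give IC50.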

[2] = Metabolic stability in dog liver microsomes assessed as parent compound remaining at 10 uM remaining after 120 mins in presence of NADPH by HPLC analysis; type: ADME, Canis lupus familiaris, Microsome; conditions: read-out: Stabilty
Method in brief: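 Compound at 10 µM was incubated with 0.5 mg/mL liver microsomes and 1 mM NADPH (final). Samples were taken at 0, 15, 30, 60 and 120 min and stopped with acetonitrile, then centrifuged and the supernatant analysed by HPLC. Percent parent remaining was set relative to the 0 min peak area (100%).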

[3] = AUC in Swiss mouse at 3 mg/kg, po via gavage by LC-MS/MS analysis; type: ADME, organism-based; design: dose 3 mg/kg; conditions: in vivo
Method in brief: (§1)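 Female Swiss mice (n=3/group), fasted overnight, given single oral gavage dose in 0.5% CMC/0.5% Tween 80 (10 mL/kg) at 1, 3 or 10 mg/kg. Serial blood sampling at 0.16–8 h into heparinized tubes. Plasma extracted with acetonitrile containing verapamil internal standard and quantified by LC-MS/MS. Cmax, Tmax, AUC and t1/2 derived from the concentration–time profile.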

[4] = Cmax in Swiss mouse at 3 mg/kg, po via gavage by LC-MS/MS analysis; type: ADME, organism-based; design: route oral, dose 3 mg/kg; conditions: in vivo; method in brief: as §1
[5] = molecular target: Voltage-gated inwardly rectifying potassium channel KCNH2 (Homo sapiens, UniProt Q12809); assay: Inhibition of human ERG by patch-clamp assay
[6] = molecular target: Receptor tyrosine-protein kinase erbB-2 (Homo sapiens) (UniProt P04626); assay: Inhibition of human ERBB2 at 1 uM using fluorescently labeled peptide substrate measured after 3 hrs by microfluidic mobility shift assay relative to control
Method in brief: (§2)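 Single-concentration screen at 1 µM in duplicate, 1% final DMSO. Kinase (typically 1 nM), fluorescently labeled peptide substrate (typically 1 µM), ATP at Km and Mg²⁺ incubated about 3 h at 25 °C, then EDTA-quenched. Substrate and phosphorylated product separated by microfluidic electrophoresis and quantified by fluorescence.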

[7] = molecular target: Inhibitor of nuclear factor kappa-B kinase subunit beta (Homo sapiens) (UniProt O14920); assay: Inhibition of human IKBKB at 1 uM using fluorescently labeled peptide substrate measured after 3 hrs by microfluidic mobility shift assay relative to control; method in brief: as §2
[8] = molecular target: Ribosomal protein S6 kinase beta-2 (Homo sapiens) (UniProt Q9UBS0); assay: Inhibition of human RPS6KB2 at 1 uM using fluorescently labeled peptide substrate measured after 3 hrs by microfluidic mobility shift assay relative to control; method in brief: as §2
[9] = molecular target: Cyclin-dependent kinase 7 (Homo sapiens) (UniProt P50613); assay: Inhibition of human CDK7 at 1 uM using fluorescently labeled peptide substrate measured after 3 hrs by microfluidic mobility shift assay relative to control; method in brief: as §2
[10] = Toxicity in Swiss mouse assessed as body weight loss at 10 mg/kg, po administered twice daily via gavage for 5 days and measuring daily during compound dosing; type: organism-based; conditions: in vivo, 120 h, time 5 day
Method in brief: (§3)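 Female Swiss mice (3 treated, 2 vehicle controls) received oral gavage twice daily for 5 days, with compound formulated in 0.5% CMC and Tween 80. Body weight, body temperature, body coat, feed intake, eyes, feces and general activity were observed daily.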

[11] = Toxicity in Swiss mouse assessed as change in feces at 10 mg/kg, po administered twice daily via gavage for 5 days and measuring daily during compound dosing; type: organism-based; conditions: in vivo, 120 h, time 5 day; method in brief: as §3
[12] = Toxicity in Swiss mouse assessed as piloerection at 30 mg/kg, po administered twice daily via gavage for 12 days and measured on day 9; type: organism-based; conditions: in vivo, 288 h, time 12 day
Method in brief: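 Female Swiss mice (4 treated, 2 controls) were gavaged twice daily for 12 days, with compound in 0.5% CMC and Tween 80. Clinical signs including body coat, body weight, temperature, feed intake and general activity were monitored daily.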

[13] = Toxicity in Swiss mouse assessed as morphological changes in kidney at 30 mg/kg, po administered twice daily via gavage for 5 days and measured post last dose; type: organism-based; conditions: in vivo, 120 h, time 5 day
Method in brief: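 Female Swiss mice (3 treated, 2 controls) were gavaged twice daily for 5 days, with compound in 0.5% CMC and Tween 80. After the last dosing the animals were sacrificed. Liver, kidney, lung, uterus and brain were excised and inspected visually for morphology and color change.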

[14] = Drug level in Swiss mouse kidney at 30 mg/kg, po administered twice daily via gavage for 5 days and measured post last dose by LC-MS/MS analysis; type: ADME, organism-based; conditions: time 5 day, read-out: Drug uptake
Method in brief: (§4)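 Female Swiss mice (n=3) given 30 mg/kg in 0.5% CMC/Tween 80 by oral gavage twice daily for 5 days, with two vehicle controls. After sacrifice, liver, kidney, lung, uterus and brain were collected, homogenized in water and solvent-extracted. Drug concentration (ng/g) measured by LC-MS/MS.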

[15] = Drug level in Swiss mouse liver at 30 mg/kg, po administered twice daily via gavage for 5 days and measured post last dose by LC-MS/MS analysis; type: ADME, organism-based; conditions: time 5 day, read-out: Drug uptake; method in brief: as §4
[16] = Drug level in Swiss mouse lung at 30 mg/kg, po administered twice daily via gavage for 5 days and measured post last dose by LC-MS/MS analysis; type: ADME, organism-based; conditions: time 5 day, read-out: Drug uptake; method in brief: as §4
SK-OV-3 [17] = assay: Antitumor activity against human SK-OV-3 cells xenografted in CD1 nude mouse assessed as tumor growth inhibition at 2.5 mg/kg, po administered once daily for 27 days and measured on day 3; type: functional, organism-based; conditions: time 27.0 day
Method in brief: (§5)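 Female CD1 nude mice bearing subcutaneous SK-OV-3 xenografts, randomized at average tumor size 120–130 mm³, five per group. Given oral doses of 2.5, 5 or 10 mg/kg once daily for 27 days alongside a vehicle control. Tumor volume from caliper length and width as (width² × length)/2, tracked every third day. Two-way ANOVA with Dunnett's test, n=5.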

SK-OV-3 [18] = assay: Antitumor activity against human SK-OV-3 cells xenografted in po dosed CD1 nude mouse assessed as reduction in tumor volume administered once daily for 27 days and measured at 3 days interval during compound dosing; type: functional, organism-based; conditions: dose mg/kg 2.5-10, time 27.0 day; method in brief: as §5
[19] = molecular target: 3-phosphoinositide-dependent protein kinase 1 (Homo sapiens) (UniProt O15530); assay: Inhibition of human PDK1 at 1 uM using fluorescently labeled peptide substrate measured after 3 hrs by microfluidic mobility shift assay relative to control
Chain of 3-phosphoinositide-dependent protein kinase 1 (Homo sapiens) (O15530 whole entry, looked up): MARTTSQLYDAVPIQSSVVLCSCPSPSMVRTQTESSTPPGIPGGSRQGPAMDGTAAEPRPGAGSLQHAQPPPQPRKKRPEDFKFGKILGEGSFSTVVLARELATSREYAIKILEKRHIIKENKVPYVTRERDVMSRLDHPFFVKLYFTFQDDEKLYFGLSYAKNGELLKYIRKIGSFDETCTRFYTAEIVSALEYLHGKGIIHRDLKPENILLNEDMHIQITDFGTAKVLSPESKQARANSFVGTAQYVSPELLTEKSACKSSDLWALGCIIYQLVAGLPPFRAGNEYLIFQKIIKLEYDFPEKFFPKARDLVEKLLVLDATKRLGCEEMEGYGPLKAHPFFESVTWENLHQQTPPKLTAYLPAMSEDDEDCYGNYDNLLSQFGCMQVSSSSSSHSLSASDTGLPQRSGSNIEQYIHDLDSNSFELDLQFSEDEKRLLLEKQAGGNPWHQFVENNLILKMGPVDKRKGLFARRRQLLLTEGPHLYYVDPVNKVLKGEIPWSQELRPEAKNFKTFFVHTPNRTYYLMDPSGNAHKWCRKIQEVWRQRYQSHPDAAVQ

Chain of PI3-kinase p110-alpha/p85-alpha (P27986 whole entry): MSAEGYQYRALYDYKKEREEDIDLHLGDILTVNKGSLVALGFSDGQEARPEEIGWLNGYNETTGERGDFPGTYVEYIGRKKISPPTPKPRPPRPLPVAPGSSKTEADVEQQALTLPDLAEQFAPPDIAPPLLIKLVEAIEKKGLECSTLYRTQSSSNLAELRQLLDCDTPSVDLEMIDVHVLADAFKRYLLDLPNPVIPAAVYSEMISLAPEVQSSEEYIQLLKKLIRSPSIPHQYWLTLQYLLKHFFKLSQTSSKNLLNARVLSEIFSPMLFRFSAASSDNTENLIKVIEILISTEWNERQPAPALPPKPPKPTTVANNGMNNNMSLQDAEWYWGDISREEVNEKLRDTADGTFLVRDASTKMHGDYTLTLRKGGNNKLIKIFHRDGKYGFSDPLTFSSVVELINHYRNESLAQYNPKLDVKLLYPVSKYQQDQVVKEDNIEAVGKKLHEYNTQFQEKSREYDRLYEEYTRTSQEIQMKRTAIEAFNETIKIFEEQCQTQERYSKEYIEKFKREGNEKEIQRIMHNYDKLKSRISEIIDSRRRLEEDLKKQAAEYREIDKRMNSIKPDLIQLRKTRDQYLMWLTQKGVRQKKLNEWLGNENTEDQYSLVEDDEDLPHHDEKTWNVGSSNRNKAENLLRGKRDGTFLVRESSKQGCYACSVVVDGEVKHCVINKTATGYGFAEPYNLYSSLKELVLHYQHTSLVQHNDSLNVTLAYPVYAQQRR
Chain of PI3-kinase p110-alpha/p85-alpha (P42336 whole entry): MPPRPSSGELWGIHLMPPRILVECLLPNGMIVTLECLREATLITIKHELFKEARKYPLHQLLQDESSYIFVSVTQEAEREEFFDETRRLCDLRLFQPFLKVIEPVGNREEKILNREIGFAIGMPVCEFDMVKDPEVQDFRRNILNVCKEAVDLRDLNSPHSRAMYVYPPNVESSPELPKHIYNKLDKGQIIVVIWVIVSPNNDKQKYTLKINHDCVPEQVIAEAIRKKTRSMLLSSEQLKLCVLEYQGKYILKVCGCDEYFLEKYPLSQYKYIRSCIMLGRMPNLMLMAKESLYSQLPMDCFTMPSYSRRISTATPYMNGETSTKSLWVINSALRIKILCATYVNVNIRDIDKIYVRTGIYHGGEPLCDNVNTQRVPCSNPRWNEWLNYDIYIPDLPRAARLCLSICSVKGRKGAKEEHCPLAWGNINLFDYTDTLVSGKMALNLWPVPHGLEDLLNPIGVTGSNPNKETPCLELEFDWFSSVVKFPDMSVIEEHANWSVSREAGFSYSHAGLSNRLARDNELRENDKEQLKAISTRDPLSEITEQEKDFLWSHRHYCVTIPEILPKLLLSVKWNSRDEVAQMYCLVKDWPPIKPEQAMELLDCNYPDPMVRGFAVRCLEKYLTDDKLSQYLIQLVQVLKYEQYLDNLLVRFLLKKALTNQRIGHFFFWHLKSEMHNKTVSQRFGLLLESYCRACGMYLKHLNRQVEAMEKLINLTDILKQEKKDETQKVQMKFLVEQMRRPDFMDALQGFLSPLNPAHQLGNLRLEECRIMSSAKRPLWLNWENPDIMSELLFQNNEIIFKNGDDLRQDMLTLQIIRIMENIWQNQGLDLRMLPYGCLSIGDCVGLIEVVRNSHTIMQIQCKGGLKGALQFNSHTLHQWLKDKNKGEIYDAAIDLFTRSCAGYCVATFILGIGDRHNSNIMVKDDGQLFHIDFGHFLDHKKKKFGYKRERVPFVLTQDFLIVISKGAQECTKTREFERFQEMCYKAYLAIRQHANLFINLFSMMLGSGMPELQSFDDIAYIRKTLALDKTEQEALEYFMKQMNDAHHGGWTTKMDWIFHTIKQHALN
Chain of Cyclin-dependent kinase 7 (Homo sapiens) (P50613 whole entry): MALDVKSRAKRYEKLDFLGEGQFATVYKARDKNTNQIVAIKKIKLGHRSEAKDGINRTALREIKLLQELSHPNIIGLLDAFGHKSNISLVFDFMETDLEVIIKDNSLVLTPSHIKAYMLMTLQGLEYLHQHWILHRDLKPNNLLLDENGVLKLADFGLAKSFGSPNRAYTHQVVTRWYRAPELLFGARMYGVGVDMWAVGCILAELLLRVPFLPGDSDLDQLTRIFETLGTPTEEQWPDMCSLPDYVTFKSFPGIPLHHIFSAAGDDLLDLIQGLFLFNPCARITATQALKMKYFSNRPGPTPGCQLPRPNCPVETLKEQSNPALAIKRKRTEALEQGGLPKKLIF
Chain of Receptor tyrosine-protein kinase erbB-2 (Homo sapiens) (P04626 whole entry): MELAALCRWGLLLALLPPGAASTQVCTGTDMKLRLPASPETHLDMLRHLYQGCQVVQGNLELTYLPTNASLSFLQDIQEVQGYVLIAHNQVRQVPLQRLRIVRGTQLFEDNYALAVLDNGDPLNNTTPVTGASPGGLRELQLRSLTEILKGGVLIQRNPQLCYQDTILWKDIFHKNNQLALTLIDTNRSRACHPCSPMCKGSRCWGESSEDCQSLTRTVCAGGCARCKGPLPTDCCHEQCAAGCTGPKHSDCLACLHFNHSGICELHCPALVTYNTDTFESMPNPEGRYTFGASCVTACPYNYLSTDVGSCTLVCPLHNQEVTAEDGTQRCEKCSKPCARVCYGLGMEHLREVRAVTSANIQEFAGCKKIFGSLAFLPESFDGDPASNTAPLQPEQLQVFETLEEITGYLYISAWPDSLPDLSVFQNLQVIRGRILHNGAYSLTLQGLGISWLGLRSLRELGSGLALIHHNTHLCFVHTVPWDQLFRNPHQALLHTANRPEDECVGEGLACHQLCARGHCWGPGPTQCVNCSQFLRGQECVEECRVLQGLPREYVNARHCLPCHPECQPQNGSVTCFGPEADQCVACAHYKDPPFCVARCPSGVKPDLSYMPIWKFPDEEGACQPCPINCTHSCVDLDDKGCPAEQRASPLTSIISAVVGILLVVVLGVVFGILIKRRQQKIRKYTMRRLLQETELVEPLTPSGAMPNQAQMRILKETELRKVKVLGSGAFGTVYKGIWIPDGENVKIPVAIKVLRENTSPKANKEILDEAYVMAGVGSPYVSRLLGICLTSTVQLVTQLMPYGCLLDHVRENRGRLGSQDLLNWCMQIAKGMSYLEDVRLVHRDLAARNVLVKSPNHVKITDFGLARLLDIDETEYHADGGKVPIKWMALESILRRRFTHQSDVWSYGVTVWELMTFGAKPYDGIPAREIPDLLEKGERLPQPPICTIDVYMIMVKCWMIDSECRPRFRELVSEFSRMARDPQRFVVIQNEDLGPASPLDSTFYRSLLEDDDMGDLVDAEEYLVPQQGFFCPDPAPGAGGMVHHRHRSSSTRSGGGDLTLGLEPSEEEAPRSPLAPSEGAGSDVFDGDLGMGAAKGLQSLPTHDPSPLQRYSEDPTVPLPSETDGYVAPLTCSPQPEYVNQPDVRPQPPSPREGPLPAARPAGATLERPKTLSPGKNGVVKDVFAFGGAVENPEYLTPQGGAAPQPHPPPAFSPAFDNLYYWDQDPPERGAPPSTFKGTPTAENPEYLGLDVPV
Chain of Ribosomal protein S6 kinase beta-2 (Homo sapiens) (Q9UBS0 whole entry): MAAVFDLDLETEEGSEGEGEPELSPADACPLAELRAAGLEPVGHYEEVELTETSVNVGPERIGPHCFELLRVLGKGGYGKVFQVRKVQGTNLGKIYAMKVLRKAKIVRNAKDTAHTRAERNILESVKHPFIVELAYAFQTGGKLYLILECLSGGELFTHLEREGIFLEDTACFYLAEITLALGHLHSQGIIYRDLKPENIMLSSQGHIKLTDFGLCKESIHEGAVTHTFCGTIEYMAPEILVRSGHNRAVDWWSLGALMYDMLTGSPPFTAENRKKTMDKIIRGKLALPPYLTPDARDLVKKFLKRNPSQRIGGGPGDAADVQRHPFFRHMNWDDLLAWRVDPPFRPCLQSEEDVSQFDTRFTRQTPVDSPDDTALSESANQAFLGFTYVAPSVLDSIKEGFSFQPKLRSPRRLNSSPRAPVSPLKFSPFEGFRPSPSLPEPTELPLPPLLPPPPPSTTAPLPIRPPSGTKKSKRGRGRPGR

## CN(C)C(=O)c1ccc(Oc2nc(-c3cnc(N)s3)nc(N3CCOCC3)n2)cc1
[1]
  IC50: 30 nM
[2]
  remaining at 2 h, 10 µM: 105%
[3]
  AUC: 32.1 µM·h
[4]
  Cmax: 6.9 µM
[5]
  IC50: > 10000 nM
[6]
  inhibition: -1%
[7]
  inhibition: -3%
[8]
  inhibition: -3%
[9]
  inhibition: -10%
[10]
  Activity: Non-Toxic
[11]
  Activity: Non-Toxic
[12]
  Activity: Toxic
[13]
  Activity: Non-Toxic
[14]
  concentration at 120 h: 160 ng/g
[15]
  concentration at 120 h: 85 ng/g
[16]
  concentration at 120 h: 50 ng/g
SK-OV-3 [17]
  TGI: Active
SK-OV-3 [18]
  Activity: Dose-dependent effect
[19]
  inhibition: -1%
